Data taken from ChEMBL document CHEMBL4229342, “Synthesis of novel proxyphylline derivatives with dual Anti-Candida albicans and anticancer activity” (Eur J Med Chem, 2018).

test system: MCF7; assay: Antiproliferative activity against human MCF7 cells assessed as cell viability at 25 uM after 72 hrs by MTT assay; type: functional; conditions: MCF7, 72 h, read-out: Activity
Method in brief: (§1)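 MTT viability assay in CCRF-CEM and MCF-7 cells after 72 h exposure at 25, 50, 100 and 200 µM. Results are relative to control cells without inhibitor in 0.5% DMSO. Done in triplicate; values are means ± SD of three independent experiments.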

| Compound | viability at 25 µM [%] |
| --- | --- |
| CC(Cn1cnc2c1c(=O)n(C)c(=O)n2C)OC(=O)Sc1ccccc1 (configuration not stated) | 86.8 |
| Brc1c(Br)c(Br)c2[nH]cnc2c1Br | 19.6 |

test system: Candida albicans; assay: Growth inhibition of Candida albicans ATCC 90028 at 0.0625 ug/ml incubated for 18 hrs at 35 degC by broth microdilution method relative to control; type: functional; conditions: ATCC 90028, 18 h, read-out: GI

| Compound | inhibition of growth at 0.0625 µg/mL [%] |
| --- | --- |
| CC(Cn1cnc2c1c(=O)n(C)c(=O)n2C)OC(=O)Sc1ccccc1 (configuration not stated) | 99.7 |

test system: Candida albicans; assay: Growth inhibition of Candida albicans ATCC 90028 at 0.125 ug/ml incubated for 4 hrs at 35 degC by broth microdilution method relative to control; type: functional; conditions: ATCC 90028, 4 h, read-out: GI

| Compound | inhibition of growth at 0.125 µg/mL [%] |
| --- | --- |
| CC(Cn1cnc2c1c(=O)n(C)c(=O)n2C)OC(=O)Sc1ccccc1 (configuration not stated) | 99.1 |

test system: Candida albicans; assay: Growth inhibition of Candida albicans ATCC 90028 at 2 ug/ml incubated for 18 hrs at 35 degC by broth microdilution method relative to control; type: functional; conditions: ATCC 90028, 18 h, read-out: GI

| Compound | inhibition of growth at 2 µg/mL [%] |
| --- | --- |
| CC(Cn1cnc2c1c(=O)n(C)c(=O)n2C)OC(=O)Sc1ccccc1 (configuration not stated) | 100 |

test system: Candida albicans; assay: Growth inhibition of Candida albicans ATCC 90028 at 2 ug/ml incubated for 4 hrs at 35 degC by broth microdilution method relative to control; type: functional; conditions: ATCC 90028, 4 h, read-out: GI

| Compound | inhibition of growth at 2 µg/mL [%] |
| --- | --- |
| CC(Cn1cnc2c1c(=O)n(C)c(=O)n2C)OC(=O)Sc1ccccc1 (configuration not stated) | 99.3 |

test system: Candida albicans; assay: Growth inhibition of Candida albicans ATCC 90028 at 1 ug/ml incubated for 4 hrs at 35 degC by broth microdilution method relative to control; type: functional; conditions: ATCC 90028, 4 h, read-out: GI

| Compound | inhibition of growth at 1 µg/mL [%] |
| --- | --- |
| CC(Cn1cnc2c1c(=O)n(C)c(=O)n2C)OC(=O)Sc1ccccc1 (configuration not stated) | 99.5 |

test system: Candida albicans; assay: Growth inhibition of Candida albicans ATCC 90028 at 0.25 ug/ml incubated for 4 hrs at 35 degC by broth microdilution method relative to control; type: functional; conditions: ATCC 90028, 4 h, read-out: GI

| Compound | inhibition of growth at 0.25 µg/mL [%] |
| --- | --- |
| CC(Cn1cnc2c1c(=O)n(C)c(=O)n2C)OC(=O)Sc1ccccc1 (configuration not stated) | 99.5 |

test system: CCRF-CEM; assay: Antiproliferative activity against human CCRF-CEM cells assessed as cell viability at 50 uM after 72 hrs by MTT assay; type: functional; conditions: read-out: Activity; method in brief: as §1

| Compound | viability at 50 µM [%] |
| --- | --- |
| CC(Cn1cnc2c1c(=O)n(C)c(=O)n2C)OC(=O)Sc1ccccc1 (configuration not stated) | 37.1 |
| Brc1c(Br)c(Br)c2[nH]cnc2c1Br | 0 |

test system: MCF7; assay: Antiproliferative activity against human MCF7 cells assessed as cell viability at 200 uM after 72 hrs by MTT assay; type: functional; conditions: MCF7, 72 h, read-out: Activity; method in brief: as §1

| Compound | viability at 200 µM [%] |
| --- | --- |
| CC(Cn1cnc2c1c(=O)n(C)c(=O)n2C)OC(=O)Sc1ccccc1 (configuration not stated) | 43.1 |
| Brc1c(Br)c(Br)c2[nH]cnc2c1Br | 1.7 |

test system: Candida albicans; assay: Growth inhibition of Candida albicans ATCC 90028 at 0.5 ug/ml incubated for 18 hrs at 35 degC by broth microdilution method relative to control; type: functional; conditions: ATCC 90028, 18 h, read-out: GI

| Compound | inhibition of growth at 0.5 µg/mL [%] |
| --- | --- |
| CC(Cn1cnc2c1c(=O)n(C)c(=O)n2C)OC(=O)Sc1ccccc1 (configuration not stated) | 99.9 |

test system: Candida albicans; assay: Fungicidal activity against Candida albicans ATCC 90028 assessed as log reduction in cell viability at 16 ug/ml after 48 hrs at 35 degC; type: functional; conditions: not given
Method in brief: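 MFC assay on C. albicans ATCC 90028 following M27-A3, at the molar equivalent of 16 µg/mL. CFU of treated cells were compared with CFU of the untreated inoculum. Activity is given as lg R = lg CFU/mL control − lg CFU/mL treated, and lg R ≥3 was defined as fungicidal. Values are means of two independent experiments.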

| Compound | log(activity) |
| --- | --- |
| CC(Cn1cnc2c1c(=O)n(C)c(=O)n2C)OC(=O)Sc1ccccc1 (configuration not stated) | 0.1 |

test system: MCF7; assay: Antiproliferative activity against human MCF7 cells assessed as cell viability at 100 uM after 72 hrs by MTT assay; type: functional; conditions: MCF7, 72 h, read-out: Activity; method in brief: as §1

| Compound | viability at 100 µM [%] |
| --- | --- |
| CC(Cn1cnc2c1c(=O)n(C)c(=O)n2C)OC(=O)Sc1ccccc1 (configuration not stated) | 69.9 |
| Brc1c(Br)c(Br)c2[nH]cnc2c1Br | 9 |

test system: Candida albicans; assay: Growth inhibition of Candida albicans ATCC 90028 at 16 ug/ml incubated for 18 hrs at 35 degC by broth microdilution method relative to control; type: functional; conditions: ATCC 90028, 18 h, read-out: GI

| Compound | inhibition of growth at 16 µg/mL [%] |
| --- | --- |
| CC(Cn1cnc2c1c(=O)n(C)c(=O)n2C)OC(=O)Sc1ccccc1 (configuration not stated) | 99.8 |

test system: Candida albicans; assay: Growth inhibition of Candida albicans ATCC 90028 at 0.125 ug/ml incubated for 18 hrs at 35 degC by broth microdilution method relative to control; type: functional; conditions: ATCC 90028, 18 h, read-out: GI

| Compound | inhibition of growth at 0.125 µg/mL [%] |
| --- | --- |
| CC(Cn1cnc2c1c(=O)n(C)c(=O)n2C)OC(=O)Sc1ccccc1 (configuration not stated) | 99.5 |

test system: Candida albicans; assay: Growth inhibition of Candida albicans ATCC 90028 at 0.0313 ug/ml incubated for 18 hrs at 35 degC by broth microdilution method relative to control; type: functional; conditions: ATCC 90028, 18 h, read-out: GI

| Compound | inhibition of growth at 0.0313 µg/mL [%] |
| --- | --- |
| CC(Cn1cnc2c1c(=O)n(C)c(=O)n2C)OC(=O)Sc1ccccc1 (configuration not stated) | 99.8 |

test system: Candida albicans; assay: Growth inhibition of Candida albicans ATCC 90028 at 0.25 ug/ml incubated for 18 hrs at 35 degC by broth microdilution method relative to control; type: functional; conditions: ATCC 90028, 18 h, read-out: GI

| Compound | inhibition of growth at 0.25 µg/mL [%] |
| --- | --- |
| CC(Cn1cnc2c1c(=O)n(C)c(=O)n2C)OC(=O)Sc1ccccc1 (configuration not stated) | 100 |

test system: Candida albicans; assay: Growth inhibition of Candida albicans ATCC 90028 at 0.5 ug/ml incubated for 4 hrs at 35 degC by broth microdilution method relative to control; type: functional; conditions: ATCC 90028, 4 h, read-out: GI

| Compound | inhibition of growth at 0.5 µg/mL [%] |
| --- | --- |
| CC(Cn1cnc2c1c(=O)n(C)c(=O)n2C)OC(=O)Sc1ccccc1 (configuration not stated) | 99.4 |

test system: Candida albicans; assay: Growth inhibition of Candida albicans ATCC 90028 at 8 ug/ml incubated for 48 hrs at 35 degC by broth microdilution method relative to control; type: functional; conditions: ATCC 90028, 48 h, read-out: GI

| Compound | inhibition of growth at 8 µg/mL [%] |
| --- | --- |
| CC(Cn1cnc2c1c(=O)n(C)c(=O)n2C)OC(=O)Sc1ccccc1 (configuration not stated) | 99.2 |

test system: MCF7; assay: Antiproliferative activity against human MCF7 cells assessed as cell viability at 50 uM after 72 hrs by MTT assay; type: functional; conditions: MCF7, 72 h, read-out: Activity; method in brief: as §1

| Compound | viability at 50 µM [%] |
| --- | --- |
| CC(Cn1cnc2c1c(=O)n(C)c(=O)n2C)OC(=O)Sc1ccccc1 (configuration not stated) | 81.9 |
| Brc1c(Br)c(Br)c2[nH]cnc2c1Br | 24.6 |

test system: Candida albicans; assay: Growth inhibition of Candida albicans ATCC 90028 at 0.0625 ug/ml incubated for 4 hrs at 35 degC by broth microdilution method relative to control; type: functional; conditions: ATCC 90028, 4 h, read-out: GI

| Compound | inhibition of growth at 0.0625 µg/mL [%] |
| --- | --- |
| CC(Cn1cnc2c1c(=O)n(C)c(=O)n2C)OC(=O)Sc1ccccc1 (configuration not stated) | 99.1 |

test system: CCRF-CEM; assay: Antiproliferative activity against human CCRF-CEM cells assessed as cell viability at 25 uM after 72 hrs by MTT assay; type: functional; conditions: read-out: Activity; method in brief: as §1

| Compound | viability at 25 µM [%] |
| --- | --- |
| CC(Cn1cnc2c1c(=O)n(C)c(=O)n2C)OC(=O)Sc1ccccc1 (configuration not stated) | 53.9 |
| Brc1c(Br)c(Br)c2[nH]cnc2c1Br | 6.3 |

test system: Candida albicans; assay: Growth inhibition of Candida albicans ATCC 90028 at 1 ug/ml incubated for 18 hrs at 35 degC by broth microdilution method relative to control; type: functional; conditions: ATCC 90028, 18 h, read-out: GI

| Compound | inhibition of growth at 1 µg/mL [%] |
| --- | --- |
| CC(Cn1cnc2c1c(=O)n(C)c(=O)n2C)OC(=O)Sc1ccccc1 (configuration not stated) | 99.9 |

test system: Candida albicans; assay: Growth inhibition of Candida albicans ATCC 90028 at 4 ug/ml incubated for 18 hrs at 35 degC by broth microdilution method relative to control; type: functional; conditions: ATCC 90028, 18 h, read-out: GI

| Compound | inhibition of growth at 4 µg/mL [%] |
| --- | --- |
| CC(Cn1cnc2c1c(=O)n(C)c(=O)n2C)OC(=O)Sc1ccccc1 (configuration not stated) | 99.8 |

test system: Candida albicans; assay: Growth inhibition of Candida albicans ATCC 90028 at 8 ug/ml incubated for 18 hrs at 35 degC by broth microdilution method relative to control; type: functional; conditions: ATCC 90028, 18 h, read-out: GI

| Compound | inhibition of growth at 8 µg/mL [%] |
| --- | --- |
| CC(Cn1cnc2c1c(=O)n(C)c(=O)n2C)OC(=O)Sc1ccccc1 (configuration not stated) | 100 |

test system: Candida albicans; assay: Growth inhibition of Candida albicans ATCC 90028 at 16 ug/ml incubated for 48 hrs at 35 degC by broth microdilution method relative to control; type: functional; conditions: ATCC 90028, 48 h, read-out: GI

| Compound | inhibition of growth at 16 µg/mL [%] |
| --- | --- |
| CC(Cn1cnc2c1c(=O)n(C)c(=O)n2C)OC(=O)Sc1ccccc1 (configuration not stated) | 99.5 |

test system: CCRF-CEM; assay: Antiproliferative activity against human CCRF-CEM cells assessed as cell viability at 200 uM after 72 hrs by MTT assay; type: functional; conditions: read-out: Activity; method in brief: as §1

| Compound | viability at 200 µM [%] |
| --- | --- |
| CC(Cn1cnc2c1c(=O)n(C)c(=O)n2C)OC(=O)Sc1ccccc1 (configuration not stated) | 0.5 |
| Brc1c(Br)c(Br)c2[nH]cnc2c1Br | 0 |

test system: Candida albicans; assay: Growth inhibition of Candida albicans ATCC 90028 at 8 ug/ml incubated for 4 hrs at 35 degC by broth microdilution method relative to control; type: functional; conditions: ATCC 90028, 4 h, read-out: GI

| Compound | inhibition of growth at 8 µg/mL [%] |
| --- | --- |
| CC(Cn1cnc2c1c(=O)n(C)c(=O)n2C)OC(=O)Sc1ccccc1 (configuration not stated) | 99.5 |

test system: Candida albicans; assay: Growth inhibition of Candida albicans ATCC 90028 at 0.0313 ug/ml incubated for 4 hrs at 35 degC by broth microdilution method relative to control; type: functional; conditions: ATCC 90028, 4 h, read-out: GI

| Compound | inhibition of growth at 0.0313 µg/mL [%] |
| --- | --- |
| CC(Cn1cnc2c1c(=O)n(C)c(=O)n2C)OC(=O)Sc1ccccc1 (configuration not stated) | 99.3 |

test system: CCRF-CEM; assay: Antiproliferative activity against human CCRF-CEM cells assessed as cell viability at 100 uM after 72 hrs by MTT assay; type: functional; conditions: read-out: Activity; method in brief: as §1

| Compound | viability at 100 µM [%] |
| --- | --- |
| CC(Cn1cnc2c1c(=O)n(C)c(=O)n2C)OC(=O)Sc1ccccc1 (configuration not stated) | 14.5 |
| Brc1c(Br)c(Br)c2[nH]cnc2c1Br | 0 |
